Measurements as given in ChEMBL document CHEMBL4715736, “Identification of anticancer agents based on the thieno[2,3-b]pyridine and 1H-pyrazole molecular scaffolds” (2016).

How the values were obtained:
Assay type in all cases: functional
RPMI-8226 = assay: Growth inhibition of human RPMI-8226 cells assessed as cell growth at 0.01 uM incubated for 48 hrs by sulforhodamine B assay relative to control; settings: read-out: Activity
HT-29 = assay: Growth inhibition of human HT-29 cells assessed as cell growth at 0.01 uM incubated for 48 hrs by sulforhodamine B assay relative to control; settings: read-out: Activity
ACHN [1] = assay: Growth inhibition of human ACHN cells assessed as cell growth at 0.01 uM incubated for 48 hrs by sulforhodamine B assay relative to control; settings: read-out: Activity
UO-31 [2] = assay: Growth inhibition of human UO-31 cells assessed as cell growth at 0.01 uM incubated for 48 hrs by sulforhodamine B assay relative to control; settings: read-out: Activity
HOP-92 = assay: Growth inhibition of human HOP-92 cells assessed as cell growth at 0.1 uM incubated for 48 hrs by sulforhodamine B assay relative to control; settings: read-out: Activity
NCI-H226 = assay: Growth inhibition of human NCI-H226 cells assessed as cell growth at 0.1 uM incubated for 48 hrs by sulforhodamine B assay relative to control; settings: read-out: Activity
NCI-H522 [3] = assay: Growth inhibition of human NCI-H522 cells assessed as cell growth at 0.1 uM incubated for 48 hrs by sulforhodamine B assay relative to control; settings: read-out: Activity
COLO 205 = assay: Growth inhibition of human COLO 205 cells assessed as cell growth at 0.1 uM incubated for 48 hrs by sulforhodamine B assay relative to control; settings: read-out: Activity
Summary of the method: (§1)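 NCI Developmental Therapeutics Program NCI60 panel. Compounds that were active in the 10 µM one-dose screen went on to dose–response testing. Growth at each concentration is expressed relative to untreated control (100%). GI50 (concentration giving 50% of maximal inhibition of proliferation) and TGI (concentration giving total growth inhibition) were derived from the curves.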

HCT-15 = assay: Growth inhibition of human HCT-15 cells assessed as cell growth at 0.1 uM incubated for 48 hrs by sulforhodamine B assay relative to control; settings: read-out: Activity
SNB-75 = assay: Growth inhibition of human SNB-75 cells assessed as cell growth at 0.1 uM incubated for 48 hrs by sulforhodamine B assay relative to control; settings: read-out: Activity
M14 [4] = assay: Growth inhibition of human M14 cells assessed as cell growth at 0.1 uM incubated for 48 hrs by sulforhodamine B assay relative to control; settings: read-out: Activity
SK-MEL-2 = assay: Growth inhibition of human SK-MEL-2 cells assessed as cell growth at 0.1 uM incubated for 48 hrs by sulforhodamine B assay relative to control; settings: read-out: Activity
UACC-257 = assay: Growth inhibition of human UACC-257 cells assessed as cell growth at 0.1 uM incubated for 48 hrs by sulforhodamine B assay relative to control; settings: read-out: Activity
SK-OV-3 [5] = assay: Growth inhibition of human SK-OV-3 cells assessed as cell growth at 0.1 uM incubated for 48 hrs by sulforhodamine B assay relative to control; settings: read-out: Activity
SN12C = assay: Growth inhibition of human SN12C cells assessed as cell growth at 0.1 uM incubated for 48 hrs by sulforhodamine B assay relative to control; settings: read-out: Activity
MOLT-4 = assay: Growth inhibition of human MOLT-4 cells assessed as cell growth at 1 uM incubated for 48 hrs by sulforhodamine B assay relative to control; settings: read-out: Activity
A549 = assay: Growth inhibition of human A549/ATCC cells assessed as cell growth at 1 uM incubated for 48 hrs by sulforhodamine B assay relative to control; settings: read-out: Activity; summary of the method: as §1
HCT-116 = assay: Growth inhibition of human HCT-116 cells assessed as cell growth at 1 uM incubated for 48 hrs by sulforhodamine B assay relative to control; settings: read-out: Activity
SF-539 = assay: Growth inhibition of human SF-539 cells assessed as cell growth at 1 uM incubated for 48 hrs by sulforhodamine B assay relative to control; settings: read-out: Activity
OVCAR-5 = assay: Growth inhibition of human OVCAR-5 cells assessed as cell growth at 1 uM incubated for 48 hrs by sulforhodamine B assay relative to control; settings: read-out: Activity
SK-OV-3 [6] = assay: Growth inhibition of human SK-OV-3 cells assessed as cell growth at 1 uM incubated for 48 hrs by sulforhodamine B assay relative to control; settings: read-out: Activity
NCI-H522 [7] = assay: Growth inhibition of human NCI-H522 cells assessed as cell growth at 100 uM incubated for 48 hrs by sulforhodamine B assay relative to control; settings: read-out: Activity
U-251 = assay: Growth inhibition of human U-251 cells assessed as cell growth at 100 uM incubated for 48 hrs by sulforhodamine B assay relative to control; settings: read-out: Activity
SK-MEL-5 = assay: Growth inhibition of human SK-MEL-5 cells assessed as cell growth at 100 uM incubated for 48 hrs by sulforhodamine B assay relative to control; settings: read-out: Activity
A498 [8] = assay: Growth inhibition of human A498 cells assessed as cell growth at 100 uM incubated for 48 hrs by sulforhodamine B assay relative to control; settings: read-out: Activity; summary of the method: as §1
ACHN [9] = assay: Growth inhibition of human ACHN cells assessed as cell growth at 100 uM incubated for 48 hrs by sulforhodamine B assay relative to control; settings: read-out: Activity
MCF7 = assay: Growth inhibition of human MCF7 cells assessed as cell growth at 100 uM incubated for 48 hrs by sulforhodamine B assay relative to control; settings: read-out: Activity
SF-268 = assay: Growth inhibition of human SF-268 cells incubated for 48 hrs by sulforhodamine B assay
Summary of the method: (§2)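 NCI DTP 60-line human tumour panel. Dose-response curves were run only for ligands active in the initial 10 µM screen. GI50 (concentration giving 50% of maximal inhibition of proliferation) and TGI (concentration giving total growth inhibition) were derived from these curves.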

M14 [10] = assay: Growth inhibition of human M14 cells incubated for 48 hrs by sulforhodamine B assay
Summary of the method: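 NCI60 panel at the NCI Developmental Therapeutics Program. Only compounds active in the 10 µM screen went to dose-response testing. GI50, the concentration giving 50% of maximal inhibition of proliferation, and TGI, the concentration giving total growth inhibition, were derived from the dose-response curves.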

OVCAR-3 = assay: Growth inhibition of human OVCAR-3 cells incubated for 48 hrs by sulforhodamine B assay; settings: for CC50: read-out: LC50 (the source's name); summary of the method: as §2
A498 [11] = assay: Growth inhibition of human A498 cells incubated for 48 hrs by sulforhodamine B assay; settings: for CC50: read-out: LC50 (the source's name); summary of the method: as §1
RXF 393 = assay: Growth inhibition of human RXF 393 cells incubated for 48 hrs by sulforhodamine B assay; settings: for CC50: read-out: LC50 (the source's name); summary of the method: as §2
TK-10 = assay: Growth inhibition of human TK-10 cells incubated for 48 hrs by sulforhodamine B assay; settings: for CC50: read-out: LC50 (the source's name); summary of the method: as §2
UO-31 [12] = assay: Growth inhibition of human UO-31 cells incubated for 48 hrs by sulforhodamine B assay; settings: for CC50: read-out: LC50 (the source's name); summary of the method: as §2

CCc1ccccc1NC(=O)c1sc2nc3c(cc2c1N)C(=O)CCC3
growth at 0.01 µM (RPMI-8226): 100% | growth at 0.01 µM (HT-29): 95% | growth at 0.01 µM (ACHN [1]): 93% | growth at 0.01 µM (UO-31 [2]): 90% | growth at 0.1 µM (HOP-92): 69% | growth at 0.1 µM (NCI-H226): 86% | growth at 0.1 µM (NCI-H522 [3]): 88% | growth at 0.1 µM (COLO 205): 98% | growth at 0.1 µM (HCT-15): 74% | growth at 0.1 µM (SNB-75): 73% | growth at 0.1 µM (M14 [4]): 78% | growth at 0.1 µM (SK-MEL-2): 104% | growth at 0.1 µM (UACC-257): 79% | growth at 0.1 µM (SK-OV-3 [5]): 103% | growth at 0.1 µM (SN12C): 88% | growth at 1 µM (MOLT-4): 66% | growth at 1 µM (A549): 39% | growth at 1 µM (HCT-116): 27% | growth at 1 µM (SF-539): 11% | growth at 1 µM (OVCAR-5): 50% | growth at 1 µM (SK-OV-3 [6]): 30% | growth at 100 µM (NCI-H522 [7]): 19% | growth at 100 µM (U-251): -15% | growth at 100 µM (SK-MEL-5): 2% | growth at 100 µM (A498 [8]): -10% | growth at 100 µM (ACHN [9]): 10% | growth at 100 µM (MCF7): 9% | GI50 (SF-268): 10.1 µM | LC50 (concentration killing 50% of cells) (SF-268): > 100 µM | TGI (SF-268): > 100 µM | GI50 (M14 [10]): 0.291 µM | LC50 (concentration killing 50% of cells) (M14 [10]): > 100 µM | TGI (M14 [10]): > 100 µM | GI50 (OVCAR-3): 0.367 µM | TGI (OVCAR-3): 15.8 µM | CC50 (OVCAR-3): > 100 µM | GI50 (A498 [11]): 0.18 µM | TGI (A498 [11]): 4 µM | CC50 (A498 [11]): > 100 µM | GI50 (RXF 393): 0.163 µM | TGI (RXF 393): 0.777 µM | CC50 (RXF 393): > 100 µM | GI50 (TK-10): 23.2 µM | TGI (TK-10): > 100 µM | CC50 (TK-10): > 100 µM | GI50 (UO-31 [12]): 14.8 µM | TGI (UO-31 [12]): > 100 µM | CC50 (UO-31 [12]): > 100 µM

Cc1ccc(NC(=O)c2sc3nc4c(cc3c2N)C(=O)CCC4)cc1C
growth at 0.01 µM (RPMI-8226): 99% | growth at 0.01 µM (HT-29): 106% | growth at 0.01 µM (ACHN [1]): 98% | growth at 0.01 µM (UO-31 [2]): 81% | growth at 0.1 µM (HOP-92): 72% | growth at 0.1 µM (NCI-H226): 88% | growth at 0.1 µM (NCI-H522 [3]): 82% | growth at 0.1 µM (COLO 205): 98% | growth at 0.1 µM (HCT-15): 90% | growth at 0.1 µM (SNB-75): 70% | growth at 0.1 µM (M14 [4]): 86% | growth at 0.1 µM (SK-MEL-2): 90% | growth at 0.1 µM (UACC-257): 92% | growth at 0.1 µM (SK-OV-3 [5]): 107% | growth at 0.1 µM (SN12C): 96% | growth at 1 µM (MOLT-4): 82% | growth at 1 µM (A549): 40% | growth at 1 µM (HCT-116): 33% | growth at 1 µM (SF-539): 21% | growth at 1 µM (OVCAR-5): 66% | growth at 1 µM (SK-OV-3 [6]): 29% | growth at 100 µM (NCI-H522 [7]): -13% | growth at 100 µM (U-251): -9% | growth at 100 µM (SK-MEL-5): -57% | growth at 100 µM (A498 [8]): -17% | growth at 100 µM (ACHN [9]): 12% | growth at 100 µM (MCF7): 8% | GI50 (SF-268): 3.07 µM | LC50 (concentration killing 50% of cells) (SF-268): > 100 µM | TGI (SF-268): > 100 µM | GI50 (M14 [10]): 0.366 µM | LC50 (concentration killing 50% of cells) (M14 [10]): > 100 µM | TGI (M14 [10]): > 100 µM | GI50 (OVCAR-3): 0.343 µM | TGI (OVCAR-3): 1.4 µM | CC50 (OVCAR-3): > 100 µM | GI50 (A498 [11]): 0.198 µM | CC50 (A498 [11]): > 100 µM | GI50 (RXF 393): 0.222 µM | CC50 (RXF 393): > 100 µM | TGI (TK-10): > 100 µM | CC50 (TK-10): > 100 µM | GI50 (UO-31 [12]): 0.0505 µM | TGI (UO-31 [12]): > 100 µM | CC50 (UO-31 [12]): > 100 µM
